In ChEMBL document CHEMBL1122708, “Preparation and antibacterial activities of new 1,2,3-diazaborine derivatives and analogues” (1984):
≈ marks a conversion by molar mass, not a printed value.

Legend:
Klebsiella aerogenes = assay: Minimum inhibitory concentration of compound against Enterobacter aerogenes delta 220; type: functional
Klebsiella pneumoniae = assay: Minimum inhibitory concentration of compound against Klebsiella pneumoniae delta 217; type: functional
Neisseria gonorrhoeae [1] = assay: Minimum inhibitory concentration of compound against Neisseria gonorrhoeae AS 7720; type: functional
Method in brief: (§1)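 Agar dilution on Kellogg agar, 10⁶ colony forming units, incubated 20 h at 36 °C in 5% CO₂; MIC is the lowest concentration giving no visible growth.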

Proteus mirabilis = assay: Minimum inhibitory concentration against Proteus mirabilis delta 89; type: functional
Salmonella typhimurium = assay: Minimum inhibitory concentration of compound against Salmonella Typhimurium delta 119; type: functional, Salmonella enterica subsp. enterica serovar Typhimurium; conditions: Salmonella enterica
Neisseria gonorrhoeae [2] = assay: Minimum inhibitory concentration of compound against Neisseria gonorrhoeae W2; type: functional; method in brief: as §1
Escherichia coli [3] = assay: Minimum inhibitory concentration of compound against Escherichia coli delta 120; type: functional
Escherichia coli [4] = assay: Antibacterial activity againist Escherichia coli 120 infected NMRI mice after peroral administration; type: functional; conditions: po
Method in brief: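 ED50 in NMRI mice infected intraperitoneally with E. coli 120; compound given orally immediately and 5 h after infection.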

| SMILES | MIC (Klebsiella aerogenes) | MIC (Klebsiella pneumoniae) | MIC (Neisseria gonorrhoeae [1]) | MIC (Proteus mirabilis) | MIC (Salmonella typhimurium) | MIC (Neisseria gonorrhoeae [2]) | MIC (Escherichia coli [3]) | ED50 (Escherichia coli [4]) |
| --- | --- | --- | --- | --- | --- | --- | --- | --- |
| CCS(=O)(=O)N1N=Cc2sc(Br)cc2B1O | 12.5 µg/mL (≈ 38.7 µM) | 3.12 µg/mL (≈ 9.66 µM) | 2 µg/mL (≈ 6.19 µM) | 6.25 µg/mL (≈ 19.3 µM) | 3.12 µg/mL (≈ 9.66 µM) | 2 µg/mL (≈ 6.19 µM) | 12.5 µg/mL (≈ 38.7 µM) | – |
| Cc1ccc(S(=O)(=O)N2N=Cc3cc(C)ccc3B2O)cc1 | 50 µg/mL (≈ 159 µM) | 1.56 µg/mL (≈ 4.97 µM) | 1 µg/mL (≈ 3.18 µM) | 3.12 µg/mL (≈ 9.93 µM) | 3.12 µg/mL (≈ 9.93 µM) | 8 µg/mL (≈ 25.5 µM) | 12.5 µg/mL (≈ 39.8 µM) | ~15 mg/kg |
| Cc1cc2c(s1)C=NN(S(=O)(=O)c1ccccc1Cl)B2O | 12.5 µg/mL (≈ 36.7 µM) | 1.56 µg/mL (≈ 4.58 µM) | 0.5 µg/mL (≈ 1.47 µM) | 1.56 µg/mL (≈ 4.58 µM) | 1.56 µg/mL (≈ 4.58 µM) | 0.5 µg/mL (≈ 1.47 µM) | 12.5 µg/mL (≈ 36.7 µM) | 49 mg/kg |
| O=[N+]([O-])c1ccc(S(=O)(=O)N2N=Cc3c(F)cccc3B2O)cc1 | – | – | – | – | 50 µg/mL (≈ 143 µM) | – | > 50 µg/mL | ~100 mg/kg |
| Cc1ccc2c(c1)C=NN(S(=O)(=O)N(C)C)B2O | > 50 µg/mL | 6.25 µg/mL (≈ 23.4 µM) | 8 µg/mL (≈ 29.9 µM) | 6.25 µg/mL (≈ 23.4 µM) | 12.5 µg/mL (≈ 46.8 µM) | 8 µg/mL (≈ 29.9 µM) | > 50 µg/mL | – |
| CCCS(=O)(=O)N1N=Cc2sc(C)cc2B1O | 3.12 µg/mL (≈ 11.5 µM) | 0.39 µg/mL (≈ 1.43 µM) | 1 µg/mL (≈ 3.67 µM) | 0.78 µg/mL (≈ 2.87 µM) | 0.78 µg/mL (≈ 2.87 µM) | 1 µg/mL (≈ 3.67 µM) | 1.56 µg/mL (≈ 5.73 µM) | 4.5 mg/kg |
| CC1=NN(S(=O)(=O)c2ccc(C)cc2)B(O)c2ccccc21 | – | – | – | – | > 50 µg/mL | – | > 50 µg/mL | ~100 mg/kg |
| O=S(=O)(c1ccccc1Cl)N1N=Cc2sc(Br)cc2B1O | 25 µg/mL (≈ 61.7 µM) | 1.56 µg/mL (≈ 3.85 µM) | 0.5 µg/mL (≈ 1.23 µM) | 0.78 µg/mL (≈ 1.92 µM) | 3.12 µg/mL (≈ 7.69 µM) | 1 µg/mL (≈ 2.47 µM) | 25 µg/mL (≈ 61.7 µM) | 39 mg/kg |
| Cc1ccc(S(=O)(=O)N2N=Cc3c(ccn3C)B2O)cc1 | – | – | – | – | > 50 µg/mL | – | > 50 µg/mL | > 300 mg/kg |
| CCCS(=O)(=O)N1N=Cc2sccc2B1O | 25 µg/mL (≈ 96.8 µM) | 1.56 µg/mL (≈ 6.04 µM) | 8 µg/mL (≈ 31 µM) | 25 µg/mL (≈ 96.8 µM) | 3.12 µg/mL (≈ 12.1 µM) | 8 µg/mL (≈ 31 µM) | 6.25 µg/mL (≈ 24.2 µM) | 28 mg/kg |
| Nc1ccc(S(=O)(=O)N2N=Cc3c(F)cccc3B2O)cc1 | 50 µg/mL (≈ 157 µM) | 10 µg/mL (≈ 31.3 µM) | 8 µg/mL (≈ 25.1 µM) | 6.25 µg/mL (≈ 19.6 µM) | 10 µg/mL (≈ 31.3 µM) | 8 µg/mL (≈ 25.1 µM) | 25 µg/mL (≈ 78.3 µM) | 65 mg/kg |
| O=[N+]([O-])c1ccc(S(=O)(=O)N2N=Cc3cc(Br)ccc3B2O)cc1 | > 50 µg/mL | 0.78 µg/mL (≈ 1.9 µM) | 1 µg/mL (≈ 2.44 µM) | 3.12 µg/mL (≈ 7.61 µM) | 3.12 µg/mL (≈ 7.61 µM) | 8 µg/mL (≈ 19.5 µM) | 6.25 µg/mL (≈ 15.2 µM) | ~25 mg/kg |
